2 molecules from BindingDB's records for doi:10.1016/j.ejmech.2016.08.061 (South China University of Technology, 2017) can be followed below.

The target in test [1] is Cholinesterase (Equus caballus, UniProt P81908). As to the kind of experiment: Irreversible inhibition of equine serum BuChE assessed as second order carbamylation rate constant using S-butyrylthiocholine iodide as substrate preincubated up to 45 mins followed by substrate addition measured after 5 mins. The note with it: read-out: kon (M-1-s-1). The essentials: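 Equine BChE, pH 8, 37°C, was preincubated for 1, 2, 4, 8, 15, 30 and 45 min with inhibitor at 1×10^-7 to 5×10^-6 M (seven levels). Residual activity was read by Ellman with BTCh and normalised to a water control at each time. kobs came from a one-phase exponential decay fit; k_I1 came from the linear kobs versus concentration relation.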

The target of test [2] is Cholinesterase (Homo sapiens, UniProt P06276). Briefly: Irreversible inhibition of human plasma BuChE assessed as second order carbamylation rate constant using S-butyrylthiocholine iodide as substrate preincubated up to 45 mins followed by substrate addition measured after 5 mins. The settings on record: read-out: kon (M-1-s-1). The essentials:
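Diluted human plasma BChE was preincubated for 1–45 min with inhibitor at 5×10^-9, 1×10^-8, 2.5×10^-8 and 5×10^-8 M. Residual Ellman activity with BTCh at pH 8 was normalised to a water control. kobs came from a one-phase exponential fit; k_I1 came from the slope of kobs versus concentration.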

Sequence of Cholinesterase (Homo sapiens, UniProt P06276) (P06276 whole entry): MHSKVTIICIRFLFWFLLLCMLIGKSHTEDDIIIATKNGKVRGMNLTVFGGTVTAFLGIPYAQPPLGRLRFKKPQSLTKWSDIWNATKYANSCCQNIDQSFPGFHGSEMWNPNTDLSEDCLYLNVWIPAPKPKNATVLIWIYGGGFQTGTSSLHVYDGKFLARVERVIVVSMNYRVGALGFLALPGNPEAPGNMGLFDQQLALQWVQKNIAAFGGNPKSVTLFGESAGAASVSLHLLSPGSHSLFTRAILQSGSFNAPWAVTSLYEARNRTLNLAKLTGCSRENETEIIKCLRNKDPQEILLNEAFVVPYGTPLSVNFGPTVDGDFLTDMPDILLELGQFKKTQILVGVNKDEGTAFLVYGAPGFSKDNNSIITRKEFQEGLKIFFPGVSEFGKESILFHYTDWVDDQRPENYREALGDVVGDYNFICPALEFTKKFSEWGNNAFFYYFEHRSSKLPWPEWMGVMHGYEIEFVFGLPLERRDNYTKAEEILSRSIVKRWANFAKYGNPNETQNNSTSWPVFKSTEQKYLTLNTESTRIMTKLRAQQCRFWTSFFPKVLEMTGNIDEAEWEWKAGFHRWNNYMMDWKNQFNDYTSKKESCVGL
Sequence of Cholinesterase (Equus caballus, UniProt P81908) (P81908 whole entry): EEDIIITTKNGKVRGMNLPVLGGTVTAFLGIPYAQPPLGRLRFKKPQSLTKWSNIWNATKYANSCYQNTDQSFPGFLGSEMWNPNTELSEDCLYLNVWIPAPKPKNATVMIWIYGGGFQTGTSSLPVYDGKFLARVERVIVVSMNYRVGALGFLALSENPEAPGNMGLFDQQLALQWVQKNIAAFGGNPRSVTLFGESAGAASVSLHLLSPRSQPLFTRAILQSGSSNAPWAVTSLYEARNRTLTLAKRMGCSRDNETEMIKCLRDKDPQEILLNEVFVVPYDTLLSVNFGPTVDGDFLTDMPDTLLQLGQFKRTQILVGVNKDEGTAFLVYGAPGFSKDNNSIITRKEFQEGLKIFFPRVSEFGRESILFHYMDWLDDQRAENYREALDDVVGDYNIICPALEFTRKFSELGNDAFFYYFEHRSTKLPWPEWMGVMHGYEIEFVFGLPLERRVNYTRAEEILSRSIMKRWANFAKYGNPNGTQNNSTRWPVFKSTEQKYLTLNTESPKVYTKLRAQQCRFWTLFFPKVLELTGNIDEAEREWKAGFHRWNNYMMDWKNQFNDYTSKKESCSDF

Broadly, the kon is the rate constant with which the complex forms. `CCC(C)(C)NCC(O)c1cc(OC(=O)N(C)C)cc(OC(=O)N(C)C)c1` (centres undefined): the kon on Cholinesterase [1] is 2370 M⁻¹ s⁻¹; on Cholinesterase [2], 100000 M⁻¹ s⁻¹.
As for `CCN(C)C(=O)Oc1cc(OC(=O)N(C)CC)cc(C(O)CNC(C)(C)CC)c1` (centres undefined), the kon on Cholinesterase [1] is 2480 M⁻¹ s⁻¹; at Cholinesterase [2] it was 122000 M⁻¹ s⁻¹.
